ChEMBL document CHEMBL3351281, “1,3,4-Oxadiazole-containing histone deacetylase inhibitors: anticancer activities in cancer cells” (J Med Chem, 2014)
Calls of active or inactive are those of the source. The calls are words filed in the database; no cut-off is given here.

Tests used:
Histone deacetylase 1 = Histone deacetylase 1 (Homo sapiens, UniProt Q13547); experiment: Inhibition of human recombinant HDAC1 using histone H3 substrate pre-incubated at room temperature for 15 mins before substrate addition by fluorimetric assay
Histone deacetylase 4 = Histone deacetylase 4 (Homo sapiens, UniProt P56524); experiment: Inhibition of human recombinant HDAC4 using non-histone trifluoroacetyl lysine substrate pre-incubated at room temperature for 15 mins before substrate addition by fluorimetric assay
[1] = target: T1, Protein deacetylase HDAC6 (Homo sapiens, UniProt Q9UBN7); experiment: Inhibition of human recombinant HDAC6 pre-incubated at room temperature for 15 min before substrate addition by fluorimetric assay
T1 sequence (Q9UBN7 whole entry): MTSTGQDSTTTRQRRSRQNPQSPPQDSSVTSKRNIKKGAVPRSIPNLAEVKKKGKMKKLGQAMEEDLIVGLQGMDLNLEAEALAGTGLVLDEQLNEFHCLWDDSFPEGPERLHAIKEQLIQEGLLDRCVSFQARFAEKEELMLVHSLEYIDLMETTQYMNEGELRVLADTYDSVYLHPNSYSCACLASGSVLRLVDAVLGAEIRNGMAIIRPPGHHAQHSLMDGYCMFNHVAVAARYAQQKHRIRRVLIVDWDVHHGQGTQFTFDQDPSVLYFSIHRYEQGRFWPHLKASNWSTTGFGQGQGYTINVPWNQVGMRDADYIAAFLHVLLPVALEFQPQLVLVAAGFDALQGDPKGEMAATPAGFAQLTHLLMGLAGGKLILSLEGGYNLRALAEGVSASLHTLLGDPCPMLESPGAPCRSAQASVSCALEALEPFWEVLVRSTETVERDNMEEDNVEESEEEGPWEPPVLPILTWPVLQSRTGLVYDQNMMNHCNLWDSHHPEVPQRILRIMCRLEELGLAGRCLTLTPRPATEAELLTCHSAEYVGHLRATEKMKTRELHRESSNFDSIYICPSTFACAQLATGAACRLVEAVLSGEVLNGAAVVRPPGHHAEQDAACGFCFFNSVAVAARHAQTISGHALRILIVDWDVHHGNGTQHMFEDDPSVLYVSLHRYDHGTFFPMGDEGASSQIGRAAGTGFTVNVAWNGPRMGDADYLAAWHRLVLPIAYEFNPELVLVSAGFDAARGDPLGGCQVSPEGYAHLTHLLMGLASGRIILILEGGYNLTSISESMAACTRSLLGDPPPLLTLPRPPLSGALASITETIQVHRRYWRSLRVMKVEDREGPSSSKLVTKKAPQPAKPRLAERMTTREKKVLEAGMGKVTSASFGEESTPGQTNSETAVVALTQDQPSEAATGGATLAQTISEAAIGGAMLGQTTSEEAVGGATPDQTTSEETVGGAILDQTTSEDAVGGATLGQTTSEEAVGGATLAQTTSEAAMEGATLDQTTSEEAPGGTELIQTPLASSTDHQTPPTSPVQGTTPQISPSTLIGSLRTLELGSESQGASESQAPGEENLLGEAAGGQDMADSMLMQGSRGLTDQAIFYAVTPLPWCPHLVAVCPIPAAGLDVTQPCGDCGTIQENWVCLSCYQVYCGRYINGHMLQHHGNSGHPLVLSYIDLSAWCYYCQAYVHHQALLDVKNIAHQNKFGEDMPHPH

U-937 [2] = experiment: Induction of granulocytic differentiation in human U937 cells assessed as increase in CD11c expression at 5 uM after 48 hrs by FACS method; assay type: functional
Method in brief: (§1)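 Granulocytic differentiation in U937 cells at 0.1, 1, 5, 10 and 25 μM for 24 and 48 h, with reference drugs at 5 μM as positive controls. Read-out was the percentage of CD11c-positive, propidium iodide-negative cells.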

U-937 [3] = experiment: Induction of apoptosis in human U937 cells assessed as accumulation at pre-G1 phase at 5 uM after 48 hrs by propidium iodide staining based FACS method; assay type: functional
Method in brief: (§2)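 U937 cells exposed to 0.1, 1, 5, 10 and 25 μM for 24 and 48 h. Reference drugs at 5 μM served as positive controls. Apoptosis taken as the percentage of cells in the pre-G1 peak.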

U-937 [4] = experiment: Induction of cell cycle arrest in human U937 cells assessed as accumulation at S phase at 5 uM after 48 hrs by propidium iodide staining based FACS method; assay type: functional
Method in brief: (§3)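 U937 cells treated at 0.1, 1, 5, 10 and 25 μM for 24 and 48 h, with reference drugs at 5 μM as positive controls. Cell-cycle distribution measured, with accumulation in S phase scored.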

U-937 [5] = experiment: Induction of granulocytic differentiation in human U937 cells assessed as increase in CD11c expression after 48 hrs by FACS method; assay type: functional, cell-based; method in brief: as §1
U-937 [6] = experiment: Induction of apoptosis in human U937 cells assessed as accumulation at pre-G1 phase after 48 hrs by propidium iodide staining based FACS method; assay type: functional, cell-based; method in brief: as §2
U-937 [7] = experiment: Induction of cell cycle arrest in human U937 cells assessed as accumulation at S phase at 0.1 to 25 uM after 48 hrs by propidium iodide staining based FACS method; assay type: functional; method in brief: as §3
HEL = experiment: Antiproliferative activity against human HEL cells after 48 hrs by Cell Titer GLo Assay; assay type: functional, cell-based
Method in brief: (§4)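 AML cells grown in RPMI with 10% fetal calf serum, antibiotics, amphotericin-B, 10 mM HEPES and 2 mM glutamine, kept at 200 000 cells/mL. Exponentially growing cells seeded in duplicate in 6-well plates (2 × 10⁵ cells/well), treated 24 h later at 1 to 50 μM for 48 h. Viability by Cell Titer GLo.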

[8] = Antiproliferative activity against human KG1 cells after 48 hrs by Cell Titer GLo Assay; assay type: functional, cell-based; settings: KG-1, 48 h; method in brief: as §4
A549 = experiment: Antiproliferative activity against human A549 cells after 48 hrs by MTT assay; assay type: functional, cell-based; settings: A549, 48 h
Method in brief: (§5)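 Solid tumour cells grown in RPMI with 10% fetal calf serum and penicillin. Exponentially growing cells seeded in sextuplicate in 96-well plates (3 × 10³ cells/well), treated 24 h later at 1 to 50 μM for 48 h. Viability read by MTT.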

U2OS = experiment: Antiproliferative activity against human U2OS cells after 48 hrs by MTT assay; assay type: functional, cell-based; method in brief: as §5
MOLM-13 = experiment: Antiproliferative activity against human MOLM13 cells after 48 hrs by Cell Titer GLo Assay; assay type: functional, cell-based; settings: MOLM-13, 48 h; method in brief: as §4
[9] = Antiproliferative activity against human U937 cells after 48 hrs by Cell Titer GLo Assay; assay type: functional, cell-based; settings: U-937, 48 h; method in brief: as §4
[10] = Antiproliferative activity against human SANTO cells after 48 hrs by MTT assay; assay type: functional, cell-based; method in brief: as §5
cells = assay type: functional; settings: Homo sapiens, U-937, 24 h
U-937 [11] = experiment: Induction of cell cycle arrest in human U937 cells assessed as accumulation at S phase at 1 uM after 48 hrs by propidium iodide staining based FACS method; assay type: functional; method in brief: as §3
[12] = Antiproliferative activity against human HL60 cells after 48 hrs by Cell Titer GLo Assay; assay type: functional, cell-based; settings: HL-60, 48 h; method in brief: as §4
[13] = Antiproliferative activity against human HCT116 cells after 48 hrs by MTT assay; assay type: functional, cell-based; settings: HCT-116, 48 h; method in brief: as §5
SW-620 = experiment: Antiproliferative activity against human SW620 cells after 48 hrs by MTT assay; assay type: functional, cell-based; settings: SW-620, 48 h; method in brief: as §5
MDA-MB-468 = experiment: Antiproliferative activity against human MDA-MB-468 cells after 48 hrs by MTT assay; assay type: functional, cell-based; settings: MDA-MB-468, 48 h; method in brief: as §5
HCC1937 = experiment: Antiproliferative activity against human HCC1937 cells after 48 hrs by MTT assay; assay type: functional, cell-based; settings: HCC1937, 48 h; method in brief: as §5
M14 = experiment: Antiproliferative activity against human M14 cells after 48 hrs by MTT assay; assay type: functional, cell-based; settings: M14, 48 h; method in brief: as §5
U-937 [14] = experiment: Induction of apoptosis in human U937 cells assessed as accumulation at pre-G1 phase at 25 uM after 48 hrs by propidium iodide staining based FACS method; assay type: functional; method in brief: as §2
U-937 [15] = settings: Homo sapiens, at 2.5 µM

Histone deacetylase 1, sequence (Q13547 whole entry): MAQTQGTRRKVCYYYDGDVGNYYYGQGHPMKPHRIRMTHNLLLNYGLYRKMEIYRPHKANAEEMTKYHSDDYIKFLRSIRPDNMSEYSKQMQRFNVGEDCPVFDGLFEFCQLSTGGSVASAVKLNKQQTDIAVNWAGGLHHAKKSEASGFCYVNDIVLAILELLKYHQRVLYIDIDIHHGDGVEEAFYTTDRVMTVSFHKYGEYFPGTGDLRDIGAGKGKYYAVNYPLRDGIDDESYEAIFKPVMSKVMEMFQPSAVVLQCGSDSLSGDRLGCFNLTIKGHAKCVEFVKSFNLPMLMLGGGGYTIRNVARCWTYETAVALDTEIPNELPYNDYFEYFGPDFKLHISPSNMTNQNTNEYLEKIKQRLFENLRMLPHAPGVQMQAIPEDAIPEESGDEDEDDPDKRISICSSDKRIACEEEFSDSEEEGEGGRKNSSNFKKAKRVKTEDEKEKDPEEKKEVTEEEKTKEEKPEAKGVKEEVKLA
Histone deacetylase 4, sequence (P56524 whole entry): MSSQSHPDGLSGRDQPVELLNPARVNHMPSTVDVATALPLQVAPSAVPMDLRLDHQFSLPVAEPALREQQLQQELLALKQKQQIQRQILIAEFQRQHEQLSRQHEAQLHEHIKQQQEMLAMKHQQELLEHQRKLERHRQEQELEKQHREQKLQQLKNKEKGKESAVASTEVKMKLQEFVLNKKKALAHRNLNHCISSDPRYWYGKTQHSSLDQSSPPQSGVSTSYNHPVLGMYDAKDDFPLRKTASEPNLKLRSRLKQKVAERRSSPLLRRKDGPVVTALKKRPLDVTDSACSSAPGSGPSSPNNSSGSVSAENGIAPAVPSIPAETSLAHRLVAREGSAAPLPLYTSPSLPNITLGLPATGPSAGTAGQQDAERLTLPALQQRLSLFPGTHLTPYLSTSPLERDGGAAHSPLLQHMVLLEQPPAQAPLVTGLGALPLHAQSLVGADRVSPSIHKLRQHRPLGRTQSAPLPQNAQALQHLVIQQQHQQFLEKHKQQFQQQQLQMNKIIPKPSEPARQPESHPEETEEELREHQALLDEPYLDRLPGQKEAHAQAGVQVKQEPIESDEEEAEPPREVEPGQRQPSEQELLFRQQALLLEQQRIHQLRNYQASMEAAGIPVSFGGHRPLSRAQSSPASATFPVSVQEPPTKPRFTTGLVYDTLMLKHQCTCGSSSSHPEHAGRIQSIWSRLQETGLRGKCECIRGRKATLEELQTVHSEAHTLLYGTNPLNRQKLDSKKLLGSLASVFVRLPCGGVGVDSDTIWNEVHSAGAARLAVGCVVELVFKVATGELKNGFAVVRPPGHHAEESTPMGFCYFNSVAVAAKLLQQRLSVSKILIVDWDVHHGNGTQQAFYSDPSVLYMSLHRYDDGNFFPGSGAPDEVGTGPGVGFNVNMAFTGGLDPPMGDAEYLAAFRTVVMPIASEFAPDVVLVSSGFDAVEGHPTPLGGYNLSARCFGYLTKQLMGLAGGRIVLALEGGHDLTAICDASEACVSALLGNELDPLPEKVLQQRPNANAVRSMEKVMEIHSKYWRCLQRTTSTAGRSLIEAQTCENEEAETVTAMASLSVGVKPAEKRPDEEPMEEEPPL

Nc1ccccc1NC(=O)/C=C/c1ccc(Cc2nnc(Cc3cccc4ccccc34)o2)cc1
IC50 (Histone deacetylase 1): 4.1 µM | IC50 (Histone deacetylase 4): > 20 µM | IC50 [1]: > 20 µM

Nc1ccccc1NC(=O)c1ccc(CNC(=O)OCc2cccnc2)cc1 [ENTINOSTAT]
Activity (U-937 [2]): 47%

Nc1ccccc1NC(=O)/C=C/c1ccc(-c2nnc(Cc3c[nH]c4ccccc34)o2)cc1
IC50 (Histone deacetylase 1): 1.5 µM | IC50 (Histone deacetylase 4): > 20 µM | IC50 [1]: > 20 µM

O=C(CCCCCCC(=O)Nc1ccccc1)NO [VORINOSTAT]
Activity (U-937 [3]): 48% | Activity (U-937 [4]): Active

Nc1ccccc1NC(=O)/C=C/c1ccc(-c2nnc(Cc3ccc4ccccc4c3)o2)cc1
IC50 (Histone deacetylase 1): 2.4 µM | IC50 (Histone deacetylase 4): > 20 µM | IC50 [1]: > 20 µM

O=C(/C=C/c1ccc(-c2nnc(Cc3cccc4ccccc34)o2)cc1)NO
IC50 (Histone deacetylase 1): 0.8 µM | IC50 (Histone deacetylase 4): > 20 µM | IC50 [1]: 0.06 µM

Nc1ccccc1NC(=O)/C=C/c1ccc(-c2nnc(Cc3cccc4ccccc34)o2)cc1
Activity (U-937 [5]): Dose-dependent effect | IC50 (Histone deacetylase 1): 1 µM | IC50 (Histone deacetylase 4): > 20 µM | IC50 [1]: > 20 µM

O=C(NO)c1ccc(Cc2nnc(Cc3cccc4ccccc34)o2)cc1
Activity (U-937 [6]): Dose-dependent effect | Activity (U-937 [7]): Active | IC50 (Histone deacetylase 1): 0.2 µM | IC50 (Histone deacetylase 4): 7.8 µM | IC50 [1]: 1.2 µM

Nc1ccccc1NC(=O)c1ccc(-c2nnc(Cc3cccc4ccccc34)o2)cc1
Activity (U-937 [5]): Dose-dependent effect | IC50 (Histone deacetylase 1): 0.3 µM | IC50 (Histone deacetylase 4): > 20 µM | IC50 [1]: 16.1 µM

Nc1ccccc1NC(=O)c1ccc(Cc2nnc(Cc3cccc4ccccc34)o2)cc1
IC50 (HEL): 2 µM | Activity (U-937 [5]): Dose-dependent effect | IC50 [8]: 1.8 µM | IC50 (A549): 23.6 µM | Activity (U-937 [6]): Dose-dependent effect | IC50 (U2OS): 20.4 µM | IC50 (MOLM-13): 1.6 µM | IC50 [9]: 1.8 µM | IC50 [10]: 17.4 µM | Activity (U-937 [7]): Active | inhibition at 2.5 µM (cells): 75% | Activity (U-937 [2]): 45% | Activity (U-937 [11]): Active | IC50 [12]: 2.8 µM | IC50 [13]: 24.7 µM | IC50 (Histone deacetylase 1): 0.2 µM | IC50 (Histone deacetylase 4): > 20 µM | IC50 (SW-620): 6.7 µM | IC50 [1]: 8.9 µM | IC50 (MDA-MB-468): 19.6 µM | IC50 (HCC1937): 29.8 µM | IC50 (M14): 43.3 µM

O=C(/C=C/c1ccc(Cc2nnc(Cc3cccc4ccccc34)o2)cc1)NO
IC50 (HEL): 4.1 µM | Activity (U-937 [5]): Dose-dependent effect | IC50 [8]: 2.6 µM | IC50 (A549): 29.5 µM | Activity (U-937 [6]): Dose-dependent effect | Activity (U-937 [3]): 58% | Activity (U-937 [14]): 74% | IC50 (U2OS): 50 µM | IC50 (MOLM-13): 2.2 µM | IC50 [9]: 7.8 µM | inhibition (U-937 [15]): Active | IC50 [10]: 24 µM | IC50 [12]: 6 µM | IC50 [13]: 21.3 µM | IC50 (Histone deacetylase 1): 0.2 µM | IC50 (Histone deacetylase 4): > 20 µM | IC50 (SW-620): 5.1 µM | IC50 [1]: 0.03 µM | IC50 (MDA-MB-468): 18.4 µM | IC50 (HCC1937): 33.6 µM | IC50 (M14): 45 µM

O=C(/C=C/c1ccc(-c2nnc(Cc3c[nH]c4ccccc34)o2)cc1)NO
IC50 (Histone deacetylase 1): 0.6 µM | IC50 (Histone deacetylase 4): 15.2 µM | IC50 [1]: 0.03 µM

O=C(NO)c1ccc(-c2nnc(Cc3cccc4ccccc34)o2)cc1
IC50 (Histone deacetylase 1): 9.9 µM | IC50 (Histone deacetylase 4): > 20 µM | IC50 [1]: 4.1 µM
